Results as given in article PMC10580252 (Experimental and Therapeutic Medicine, 2023).

How the values were obtained:
[1] = tested on: Hep3B-luc in situ transplanted tumours; assay: Antitumour activity in Hep3B-luc orthotopic xenograft model; type: in vivo, BALB/c nude mice; details: intragastric 50 mg/kg ART once daily for 24 days, n=3
Summary of the method: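 Female BALB/c nude mice, 6-8 weeks, received 3x10^6 Hep3B-luc cells in 0.02 ml PBS:Matrigel (1:1) in the left hepatic lobe. They were randomized into four groups (including untreated control) once tumour fluorescence reached ~10^7. Test formulations were given intragastrically once daily for 24 days. Tumour signal and body weight were measured twice weekly. Inhibition = (ROIcontrol−ROIdrug)/ROIcontrol ×100% from mean tumour signals.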

[2] = Pharmacokinetics studies in rats; type: in vivo; details: male, SD, rat, plasma, po, 50 mg/kg
[3] = Hepatoma-targeted and bio-distribution detection; type: in vivo, BALB/c nude mice; details: tumour model mice, intragastric NR 20 mg/kg
HepG2 cells = assay: Cellular uptake of NR-labelled NPs, flow cytometry; type: cell-based; details: HepG2, NR 50 µg/ml, 0.5, 1 or 4 h
Summary of the method: (§1)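 Cells were seeded at 2x10^5 per well and cultured 24 h. They were co-incubated with Nile red-labelled nanoparticles at equal Nile red 50 µg/ml, then washed thrice with cold PBS and incubated a further 0.5, 1 or 4 h. Intracellular fluorescence was read by flow cytometry. Controls were untreated cells, free Nile red, and Nile red in unmodified PEG-PLGA nanoparticles.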

A549 cells = assay: Cellular uptake of NR-labelled NPs, flow cytometry; type: cell-based; details: A549, NR 50 µg/ml, 0.5, 1 or 4 h
Summary of the method: as §1

Row | AUC(0-inf) [2] [ng·h/mL] | AUC(0-t) [2] [ng·h/mL] | Cmax [2] [ng/mL] | MRT [2] [min] | Tmax [2] [min] | half-life [2] [min] | In vivo NR fluorescence in whole body and liver [3] | SMILES | Bioluminescence (ROI) (PG-21) [1] | Cellular fluorescence (uptake) (HepG2 cells) | Cellular fluorescence (uptake) (A549 cells)
1 | 2540 | 2540 | 4580 | 30 | 15 | 15 |  | C[C@H]1[C@H](OC(=O)CCC(=O)O)O[C@@H]2O[C@@]3(C)CC[C@H]4[C@H](C)CC[C@@H]1[C@@]24OO3 [ART, Artesunate] | 4.49±0.55 x10^9 photons/sec |  | 
2 |  |  |  |  |  |  | lower fluorescence levels at 2 h | CCN(CC)c1ccc2nc3c4ccccc4c(=O)cc-3oc2c1 [NR, Nile red] |  | little fluorescence | little fluorescence
